# Source: ChEMBL document CHEMBL3045743, “Synthesis and herbicidal activity of isoindoline-1,3-dione substituted benzoxazinone derivatives containing a carboxylic ester group” (J Agric Food Chem, 2009)
# Columns and labels:
# [1] = system: Digitaria sanguinalis; assay: Post-emergence herbicidal activity against Digitaria sanguinalis (hairy crabgrass) assessed as growth inhibition at 75 g.a.i./ha applied at one-leaf stage measured after 15 days; assay type: functional; conditions: 360 h, read-out: GI
# Outline: (§1)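 Pot-grown weeds sown 5 mm deep in greenhouse clay soil (pH 6.5, 1.7% organic matter, CEC 12.9 cmol/kg) at 22-25 °C. Stock diluted with water and sprayed post-emergence: dicots at 2-leaf stage, monocots at 1-leaf stage. Untreated and DMF solvent controls were included. % growth inhibition was scored visually versus untreated controls after 15 days. Triplicates averaged.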
# [2] = system: Brassica rapa subsp. oleifera; assay: Phytotoxicity against Brassica rapa subsp. oleifera assessed as growth inhibition at 7.5 to 60 g.a.i/ha post-emergent application measured after 15 days by greenhouse crop selectivity assay; assay type: organism-based; conditions: in vivo, other, 360 h
# Outline: (§2)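 Postemergence crop selectivity test on pot-grown plants in a greenhouse, in clay soil (pH 6.5, 1.7% organic matter, CEC 12.9 cmol/kg). Stock was diluted with water and sprayed at 60, 30, 15 or 7.5 g a.i./ha, in triplicate. Growth inhibition was rated visually against untreated controls after 15 days and given as the triplicate mean percentage.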
# [3] = system: Chenopodium album; assay: Post-emergence herbicidal activity against Chenopodium album assessed as growth inhibition at 7.5 g.a.i./ha applied at two-leaf stage measured after 15 days; assay type: functional; conditions: 360 h, read-out: GI; outline: as §1
# [4] = system: Arachis hypogaea; assay: Phytotoxicity against Arachis hypogaea (peanut) assessed as growth inhibition at 7.5 to 60 g.a.i/ha post-emergent application measured after 15 days by greenhouse crop selectivity assay; assay type: organism-based; conditions: in vivo, other, 360 h; outline: as §2
# [5] = Phytotoxicity against Oryza sativa (rice) assessed as growth inhibition at 37.5 g.a.i/ha pre-emergent application measured after 15 days by greenhouse crop selectivity assay; assay type: organism-based, L.; conditions: in vivo, 37.5 g.a.i/ha, read-out: GI
# Outline: (§3)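 Pre-emergence greenhouse crop selectivity test on pot-grown plants in clay soil (pH 6.5, 1.7% organic matter, 37.5% clay, CEC 12.9 cmol/kg). Stock solutions were diluted with water and applied at 300, 150, 75 or 37.5 g a.i./ha, in triplicate. After 15 days, phytotoxicity was scored visually against untreated controls as % crop growth inhibition, averaged over the triplicates.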
# [6] = system: Echinochloa crus-galli; assay: Pre-emergence herbicidal activity against Echinochloa crus-galli (barnyard grass) assessed as growth inhibition at 75 g.a.i./ha applied 24 hr after seeds were sown measured after 15 days; assay type: functional; conditions: read-out: GI
# Outline: (§4)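 Weeds sown 5 mm deep in pots of greenhouse clay soil (pH 6.5, 37.5% clay, CEC 12.9 cmol/kg) and grown at 22-25 °C. Water-diluted formulation was applied pre-emergence 24 h after sowing. Untreated and DMF solvent controls were included. Growth inhibition was visually rated in % against untreated controls after 15 days, as the mean of triplicates.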
# [7] = system: Gossypium; assay: Phytotoxicity against Gossypium (cotton) assessed as growth inhibition at 75 g.a.i/ha pre-emergent application measured after 15 days by greenhouse crop selectivity assay; assay type: organism-based; conditions: in vivo, other, 360 h; outline: as §3
# [8] = system: Glycine max; assay: Phytotoxicity against Glycine max (soybean) assessed as growth inhibition at 150 g.a.i/ha pre-emergent application measured after 15 days by greenhouse crop selectivity assay; assay type: organism-based; conditions: in vivo, other, 360 h; outline: as §3
# [9] = system: Abutilon theophrasti; assay: Post-emergence herbicidal activity against Abutilon theophrasti (velvetleaf) assessed as growth inhibition at 75 g.a.i./ha applied at two-leaf stage measured after 15 days; assay type: functional; conditions: 360 h, read-out: GI; outline: as §1
# [10] = system: Setaria viridis; assay: Post-emergence herbicidal activity against Setaria viridis (green foxtail) assessed as growth inhibition at 37.5 g.a.i./ha applied at one-leaf stage measured after 15 days; assay type: functional; conditions: 360 h, read-out: GI; outline: as §1
# [11] = system: Abutilon theophrasti; assay: Pre-emergence herbicidal activity against Abutilon theophrasti (velvetleaf) assessed as growth inhibition at 37.5 g.a.i./ha applied 24 hr after seeds were sown measured after 15 days; assay type: functional; conditions: read-out: GI; outline: as §4
# [12] = system: Oryza sativa; assay: Phytotoxicity against Oryza sativa (rice) assessed as growth inhibition at 7.5 to 60 g.a.i/ha post-emergent application measured after 15 days by greenhouse crop selectivity assay; assay type: organism-based, L.; conditions: in vivo, other, 360 h; outline: as §2
# [13] = system: Chenopodium album; assay: Post-emergence herbicidal activity against Chenopodium album assessed as growth inhibition at 37.5 g.a.i./ha applied at two-leaf stage measured after 15 days; assay type: functional; conditions: 360 h, read-out: GI; outline: as §1
# [14] = system: Amaranthus spinosus; assay: Post-emergence herbicidal activity against Amaranthus spinosus assessed as growth inhibition at 15 g.a.i./ha applied at two-leaf stage measured after 15 days; assay type: functional; conditions: 360 h, read-out: GI; outline: as §1
# [15] = system: Gossypium; assay: Phytotoxicity against Gossypium (cotton) assessed as growth inhibition at 7.5 to 60 g.a.i/ha post-emergent application measured after 15 days by greenhouse crop selectivity assay; assay type: organism-based; conditions: in vivo, other, 360 h; outline: as §2
# [16] = system: Setaria viridis; assay: Post-emergence herbicidal activity against Setaria viridis (green foxtail) assessed as growth inhibition at 15 g.a.i./ha applied at one-leaf stage measured after 15 days; assay type: functional; conditions: 360 h, read-out: GI; outline: as §1
# [17] = system: Digitaria sanguinalis; assay: Pre-emergence herbicidal activity against Digitaria sanguinalis (hairy crabgrass) assessed as growth inhibition at 7.5 g.a.i./ha applied 24 hr after seeds were sown measured after 15 days; assay type: functional; conditions: read-out: GI; outline: as §4
# [18] = system: Echinochloa crus-galli; assay: Post-emergence herbicidal activity against Echinochloa crus-galli (barnyard grass) assessed as growth inhibition at 37.5 g.a.i./ha applied at one-leaf stage measured after 15 days; assay type: functional; conditions: 360 h, read-out: GI; outline: as §1
# [19] = system: Chenopodium album; assay: Post-emergence herbicidal activity against Chenopodium album assessed as growth inhibition at 75 g.a.i./ha applied at two-leaf stage measured after 15 days; assay type: functional; conditions: 360 h, read-out: GI; outline: as §1
# [20] = Phytotoxicity against Oryza sativa (rice) assessed as growth inhibition at 150 g.a.i/ha pre-emergent application measured after 15 days by greenhouse crop selectivity assay; assay type: organism-based, L.; conditions: in vivo, read-out: GI; outline: as §3
# [21] = system: Setaria viridis; assay: Pre-emergence herbicidal activity against Setaria viridis (green foxtail) assessed as growth inhibition at 37.5 g.a.i./ha applied 24 hr after seeds were sown measured after 15 days; assay type: functional; conditions: read-out: GI; outline: as §4
# [22] = system: Setaria viridis; assay: Post-emergence herbicidal activity against Setaria viridis (green foxtail) assessed as growth inhibition at 75 g.a.i./ha applied at one-leaf stage measured after 15 days; assay type: functional; conditions: 360 h, read-out: GI; outline: as §1
# [23] = system: Echinochloa crus-galli; assay: Post-emergence herbicidal activity against Echinochloa crus-galli (barnyard grass) assessed as growth inhibition at 75 g.a.i./ha applied at one-leaf stage measured after 15 days; assay type: functional; conditions: 360 h, read-out: GI; outline: as §1
# [24] = system: Arachis hypogaea; assay: Phytotoxicity against Arachis hypogaea (peanut) assessed as growth inhibition at 37.5 g.a.i/ha pre-emergent application measured after 15 days by greenhouse crop selectivity assay; assay type: organism-based; conditions: in vivo, other, 360 h; outline: as §3
# [25] = system: Arachis hypogaea; assay: Phytotoxicity against Arachis hypogaea (peanut) assessed as growth inhibition at 75 g.a.i/ha pre-emergent application measured after 15 days by greenhouse crop selectivity assay; assay type: organism-based; conditions: in vivo, other, 360 h; outline: as §3
# [26] = system: Triticum aestivum; assay: Phytotoxicity against Triticum aestivum (wheat) assessed as growth inhibition at 7.5 to 60 g.a.i/ha post-emergent application measured after 15 days by greenhouse crop selectivity assay; assay type: organism-based; conditions: in vivo, other, 360 h; outline: as §2
# [27] = system: Digitaria sanguinalis; assay: Pre-emergence herbicidal activity against Digitaria sanguinalis (hairy crabgrass) assessed as growth inhibition at 75 g.a.i./ha applied 24 hr after seeds were sown measured after 15 days; assay type: functional; conditions: read-out: GI; outline: as §4
# [28] = system: Brassica rapa subsp. oleifera; assay: Phytotoxicity against Brassica rapa subsp. oleifera assessed as growth inhibition at 300 g.a.i/ha pre-emergent application measured after 15 days by greenhouse crop selectivity assay; assay type: functional; conditions: pre-emergence, 360 h, read-out: GI
# Outline: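 Pot-grown crop in greenhouse clay soil (pH 6.5, 1.7% organic matter, 37.5% clay, CEC 12.9 cmol/kg). Stock diluted with water and applied pre-emergence at 300, 150, 75 or 37.5 g a.i./ha. Cultivated 15 days, then phytotoxicity scored visually as % growth inhibition versus untreated controls. Triplicate treatments, averaged.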
SMILES,inhibition of growth at 75 g/ha [1],Activity [2],inhibition of growth at 7.5 g/ha [3],Activity [4],inhibition at 360 h [5],inhibition of growth at 75 g/ha [6],growth inhibition (GI) [7],growth inhibition (GI) [8],inhibition of growth at 75 g/ha [9],inhibition of growth at 37.5 g/ha [10],inhibition of growth at 37.5 g/ha [11],Activity [12],inhibition of growth at 37.5 g/ha [13],inhibition of growth at 15 g/ha [14],Activity [15],inhibition of growth at 15 g/ha [16],inhibition of growth at 7.5 g/ha [17],inhibition of growth at 37.5 g/ha [18],inhibition of growth at 75 g/ha [19],inhibition at 360 h [20],further results
COC(=O)C(C)N1C(=O)C(C)Oc2cc(F)c(N3C(=O)C4=C(CCCC4)C3=O)cc21 (stereo unspecified),> 80%,Toxic,100%,Toxic,> 10%,> 80%,Not Active,Not Active,> 80%,80%,70%,Toxic,100%,100%,Toxic,50%,0%,50%,> 80%,> 10%,inhibition of growth at 37.5 g/ha [21]: 80%; inhibition of growth at 75 g/ha [22]: > 80%; inhibition of growth at 75 g/ha [23]: > 80%; growth inhibition (GI) [24]: Not Active; growth inhibition (GI) [25]: Not Active; Activity [26]: Toxic; inhibition of growth at 75 g/ha [27]: > 80%; inhibition of growth at 300 g/ha [28]: > 10%
CCOC(=O)C(C)N1C(=O)C(C)Oc2cc(F)c(N3C(=O)C4=C(CCCC4)C3=O)cc21 (stereo unspecified),> 80%,Toxic,100%,Toxic,> 10%,> 80%,Not Active,Not Active,> 80%,50%,20%,Toxic,100%,100%,Toxic,30%,0%,50%,> 80%,> 10%,inhibition of growth at 37.5 g/ha [21]: 60%; inhibition of growth at 75 g/ha [22]: > 80%; inhibition of growth at 75 g/ha [23]: > 80%; growth inhibition (GI) [24]: Not Active; growth inhibition (GI) [25]: Not Active; Activity [26]: Toxic; inhibition of growth at 75 g/ha [27]: > 80%; inhibition of growth at 300 g/ha [28]: > 10%
